6 molecules from ChEMBL document CHEMBL1128279, “Potent inhibitors of human inosine monophosphate dehydrogenase type II. Fluorine-substituted analogues of thiazole-4-carboxamide adenine dinucleotide” (J Med Chem, 1995) can be followed below.

SMILES strings stand for the structures.

Assay [1] deals with Inosine-5'-monophosphate dehydrogenase 2 (Homo sapiens) (UniProt P12268). In words: Inhibitory binding constant was determined against human Inosine-5'-monophosphate dehydrogenase 2 (IMPDH type II) from slope of Michaelis-Menten plot. In a few lines: (§1)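 Human IMPDH type II, stored at -70 °C in 20 mM Tris-HCl pH 8, 20 mM KCl, 1 mM EDTA, 1 mM DTT, thawed and filtered before use. Assay at 37 °C, started by adding enzyme, with saturating IMP. NADH formation read at 340 nm for 2–10 min. NAD at 20, 40, 80 and 160 µM, with two or three inhibitor levels. Kii (intercept) and Kis (slope) obtained by direct least-squares fit to the noncompetitive equation.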

The target is the same in assay [2]. In words: Inhibitory binding constant was determined against human Inosine-5'-monophosphate dehydrogenase 2 (IMPDH type II) from intercept of Michaelis-Menten plot. In a few lines: as §1

Sequence of Inosine-5'-monophosphate dehydrogenase 2 (Homo sapiens) (P12268 2-514 limits assumed): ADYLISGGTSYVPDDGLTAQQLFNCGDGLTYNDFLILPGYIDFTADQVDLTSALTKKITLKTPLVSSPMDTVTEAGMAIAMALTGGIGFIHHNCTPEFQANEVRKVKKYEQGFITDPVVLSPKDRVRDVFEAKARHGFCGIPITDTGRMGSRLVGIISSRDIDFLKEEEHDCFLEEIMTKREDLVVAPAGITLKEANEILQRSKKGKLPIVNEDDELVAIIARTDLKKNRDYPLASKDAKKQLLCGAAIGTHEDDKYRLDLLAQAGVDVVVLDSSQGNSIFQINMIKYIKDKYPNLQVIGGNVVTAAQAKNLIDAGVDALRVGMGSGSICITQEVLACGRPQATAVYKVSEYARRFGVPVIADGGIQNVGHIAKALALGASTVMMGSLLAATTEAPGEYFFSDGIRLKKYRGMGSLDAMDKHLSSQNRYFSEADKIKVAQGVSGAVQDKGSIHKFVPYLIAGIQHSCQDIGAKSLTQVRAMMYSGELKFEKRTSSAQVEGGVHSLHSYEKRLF

With `NC(=O)c1csc([C@@H]2O[C@H](COP(=O)(O)C(F)(F)P(=O)(O)OC[C@@H]3O[C@H](n4cnc5c(N)ncnc54)[C@@H](O)[C@H]3O)[C@@H](O)[C@H]2O)n1`, in assay [1], the Kis came to 0.3 µM. The molecule further came in with a Kii in assay [2] of 0.17 µM.
For `NC(=O)c1csc([C@@H]2O[C@H](COP(=O)(O)CP(=O)(O)OC[C@@H]3O[C@H](n4cnc5c(N)ncnc54)[C@@H](O)[C@H]3O)[C@@H](O)[C@H]2O)n1`, the Kii in assay [2] is 0.11 µM.
Take `NC(=O)c1csc([C@@H]2O[C@H](COP(=O)(O)OP(=O)(O)OC[C@@H]3O[C@H](n4cnc5c(N)ncnc54)[C@H](F)[C@H]3O)[C@@H](O)[C@H]2O)n1`: the Kis in assay [1] was 13 µM. In addition, in assay [2], the Kii was determined as 2.9 µM.
For `NC(=O)c1csc([C@@H]2O[C@H](COP(=O)(O)OP(=O)(O)OC[C@@H]3O[C@H](n4cnc5c(N)ncnc54)[C@@H](O)[C@H]3F)[C@@H](O)[C@H]2O)n1`, in that order: 1.5 µM and 0.7 µM.
For `NC(=O)c1csc([C@H]2O[C@@H](COP(=O)(O)OP(=O)(O)OC[C@H]3O[C@@H](n4cnc5c(N)ncnc54)[C@H](O)[C@@H]3O)[C@H](O)[C@@H]2O)n1`, in that order: 0.3 µM and 0.19 µM.
For `NC(=O)c1csc([C@@H]2O[C@H](COP(=O)(O)OP(=O)(O)OC[C@@H]3O[C@H](n4cnc5c(N)ncnc54)[C@@H](F)[C@H]3O)[C@@H](O)[C@H]2O)n1`, in that order: 6 µM and 0.5 µM.
